Experimental findings from the RNAGym collection of RNA variant scans (doi:10.1126/science.aae0568) are described below.

To fix the notation:
B1: tRNA (parent)
chain: GUUCCGUUGGCGUAAUGGUAACGCGUCUCCCUCCUAAGGAGAAGACUGCGGGUUCGAGUCCCGUACGGAACG

Variants at the floor of the assay were thinned out. Where only a bound is given, the exact number is not on record here.

In the data set the parent is B1. Briefly: yeast fitness relative to wild type (ratio to wild type); higher = fitter; tRNA-Arg(CCU), competitive growth, 37 C, YPD. In short, it runs like this:
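Genotype frequency changes were the basis for Darwinian fitness relative to wild type. The frequencies came from 100-nucleotide paired-end sequencing of gene amplicons from the start population and each end population of pooled yeast strains with tRNA-Arg(CCU) gene variants at the native locus. Competition ran in YPD at 37°C for 24 hours in six replicates, genotypes needed ≥ 100 starting reads, and estimates < 0.5 were set to 0.5.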
As for GUUCCGUUGGCGUAAUGGUGACGUGUCUCCAUCCUAAGGAGAAGACUGCGGGUUCGAGUCCCGUACGCAACG [A20G C24U C31A G68C], the yeast fitness was not above 0.5.
As for GUUCCGUUGGCGUAAUGGUGACGGGUCUCGCUCCUAAGGAGAAGACUGCGGGUUCGAGUCCCGUACGGAACG [A20G C24G C30G], the figure is not above 0.5.
As for GUUCCGUUGGCGUAAUGGUGACGCGUGUCCCUCCGAAGGAGAAGACUGCGGGUUCGAGUCCCGUACGGAACG [A20G C27G U35G], the figure is not above 0.5; as for GUUCCGUUGGCGUAAUGGUGACGAGUCUCCCUCCUAAGGAGAAGCCUGCGGGUUCGAGUCCCGUACGGAACG [A20G C24A A45C], not above 0.5; as for GUUCCGUUGGCGUAAUGGUGACGCGUUUCCCUCCUAAGGAGAAGACUGCGGGUUCGAGUCCCGUAUGGAACG [A20G C27U C66U], 0.689.
Regarding GUUCCGUUGGCGUAAUGGUGACGGGUUUCCCUCCUAAGGAGAAGACUGCGGGUUCGAGUCCAGUAAGGAACG [A20G C24G C27U C62A C66A], the yeast fitness is not above 0.5.
Turning to GUUCCGUUGGCGUAAUGGUGACGCGUCUCGCUCCUAAAGAGAAGACUGCGGGUUCGAGUCCCGUACGGAACG [A20G C30G G38A], the yeast fitness was not above 0.5.
As for GUUCCGUUGGCGUAAUGGUGAAGCGUCUCCCUCCUAAGGAGGAGACUGCGGGUUCGAGUCCCGUACGGAACG [A20G C22A A42G], the figure is 0.557.
With GUUCCGUUGGCGUAAUGGUGAGGCGUGUCUGUCCUAAGGAGAAGACUGCGCGUUCGAGUCACGUACGGCACG [A20G C22G C27G C30U C31G G51C C61A A69C], the yeast fitness was not above 0.5.
Consider GUUCCGUUGGCGUAAUGGUGACGUGUCUCCCUCCUAAGGAGAAGACUGCGGAUUCGGGUCCCGUAUGGAACG [A20G C24U G52A A57G C66U], for which the yeast fitness was not above 0.5.
With GUUCCGUUGGCGUAAUGGUGACGAGUCUGCCUCCUAUGAAGAAGACCGCGGGUUCGAGUCCCGUACGGAACG [A20G C24A C29G A37U G39A U47C], the yeast fitness is not above 0.5.
As for GUUCCGUUGGCGUAAUGGUGACGCGUCUCCCUCCUAAGGAGAGGACUGCGGGUUCGAGUCCCGUUCGGAACG [A20G A43G A65U], the figure is 0.596.
As to GUUCCGUUGGCGUAAUGGUGACGCGUCUCCCUCCUAAGGCGUCGACUACGGGUUCGAGUCCCGUACGGAACG [A20G A40C A42U A43C G48A], the yeast fitness was found to be 0.562.
For GUUCCGUUGGCGUAAUGGUGACGCGUUGCCCUCCUAAGGAGAAGACUGCGGGUUCGAGUCCCGUACGAAACG [A20G C27U U28G G68A], the yeast fitness is not above 0.5.
As for GUUCCGUUGGCGUAAUGGUGAAGCGUCUCCCUCCUACGGAGAAGACUGCGGGUUCGAGUCCCGUGCGGAACG [A20G C22A A37C A65G], the figure is not above 0.5; as for GUUCCGUUGGCGUAAUGGUGACGUGUCUCCCUUCUAAGGAGACGACUGCGGGUUAGAGCCCCGUACGGAACG [A20G C24U C33U A43C C55A U59C], 0.539.
As for GUUCCGUUGGCGUAAUGGUGAUGCGUCUCCCUCCUAAGGAGAAGACUGCGGGAUCGAGUCCCGUACGGAACG [A20G C22U U53A], the figure is not above 0.5; as for GUUCCGUUGGCGUAAUGGUGACGCGUGUCCCUCCUAAGGAGAAGACGGCGGGUUCGAGUCCUGUUCGGAACG [A20G C27G U47G C62U A65U], not above 0.5.
Then GUUCCGUUGGCGUAAUGGUGAUGCGUCUCCCUCCUAAGGAGAGGACUGCGGGUUCGAGUCCCGUACGGAACG [A20G C22U A43G], with 0.624.
On to GUUCCGUUGGCGUAAUGGUGACGCGUCUCCGUCCUAAGGAGAAGACUGCGGGUUCGAGUGCCCUACGGAACG [A20G C31G C60G G63C], for which the yeast fitness was not above 0.5.
Then GUUCCGUUGGCGUAAUGGUGAUGCGUCUCCCUCCUAUGGACAAGAAUGCGGGUUCGAGUCCCGUACGGAACG [A20G C22U A37U G41C C46A], with not above 0.5.
In the case of GUUCCGUUGGCGUAAUGGUGACGCGUCUUCCUCCUAAGGAGAAGACUCCGGAUUCGAGUCCCGUACGGAACG [A20G C29U G48C G52A], the yeast fitness was not above 0.5.
Regarding GUUCCGUUGGCGUAAUGGUGACGCGUGUCCCUCCUGAGGAGAAGACUGCGGGUUCGAGUCCCGUACGGAACG [A20G C27G A36G], the yeast fitness came out at 0.504.
Then GUUCCGUUGGCGUAAUGGUGAGGCGUCUCCCUCCUAAGGAGAAGACUGCGGGUUCGAGUCCCGUACGGAACG [A20G C22G], with 0.952; and GUUCCGUUGGCGUAAUGGUGACGCGUCUCCCUCCUAAGGAGAGGACGGCGGGUUCGAGUCCCGUACCGAACG [A20G A43G U47G G67C], with not above 0.5; and GUUCCGUUGGCGUAAUGGUGACGCGUCUCCCUCCUAAGGAGAAGACUGCGGGUUCGAGUCCCGUGCGGACCG [A20G A65G A70C], with 0.694.
Then GUUCCGUUGGCGUAAUGGUGAGGCGUGUCUGUCCUAAGGAGAAGACUGCGCGUUCGAGUCCCAUGCGGAACG [A20G C22G C27G C30U C31G G51C G63A A65G], with not above 0.5; and GUUCCGUUGGCGUAAUGGUGACGCGUCUCCCUCCUAAGGAGCAGCCUGCGGGUUCGAGUCCCGUACCGAACG [A20G A42C A45C G67C], with not above 0.5.
GUUCCGUUGGCGUAAUGGUGAGGCGUGUCUGUCCUAAGGAGAAGACUGCGCGUUCGAGUCGCGUACGGAACG [A20G C22G C27G C30U C31G G51C C61G]: the yeast fitness was not above 0.5.
Turning to GUUCCGUUGGCGUAAUGGUGACGCGUCUCCCUCCUAAGGAGAGGACUGCGGGUUCGAGUCCCGUACGGAACG [A20G A43G], the yeast fitness was 1.07.
Then GUUCCGUUGGCGUAAUGGUGACGCGUCUCCCUCCUAAGGAGACGACUGCGGGUUCGAGUCCCGUACGGAACG [A20G A43C], with 1.09.
As for GUUCCGUUGGCGUAAUGGUGACGCGUCUCCCUCCUAAGGAGCAGACUGCGGGUUCGAGUCCCGUACGGAACG [A20G A42C], the figure is 1.05; as for GUUCCGUUGGCGUAAUGGUGACGCGUCUCCCUCCUAAGGAGGAGACUGCGGGUUCGAGUCCCGUACGGAACG [A20G A42G], 0.969; as for GUUCCGUUGGCGUAAUGGUGACGCGUCUCCCUCCUAAGGCGUCGACUACGGGUUCGAGUCCCGUAUGGAACG [A20G A40C A42U A43C G48A C66U], 0.532.
As for GUUCCGUUGGCGUAAUGGUGACGCGUAUCCAUCCUAAGGAGAAGACUGCGGGUUCGAGUCUCGUACGGAACG [A20G C27A C31A C61U], the figure is not above 0.5; as for GUUCCGUUGGCGUAAUGGUGACGGGUUUCCCUCCUAAGGCGAAGACUGCGGGUUCGAGUCCCGUACGGAACG [A20G C24G C27U A40C], 0.532.
Turning to GUUCCGUUGGCGUAAUGGUGACGCGUCUCCUUCCUAAGGAGUAGAUUGCGGGUUCGAGUCCCGUCCGGAACG [A20G C31U A42U C46U A65C], the yeast fitness was not above 0.5.
Regarding GUUCCGUUGGCGUAAUGGUGACGUGUCUCCCUCCUAAGGAGAAGAUUGCGGGUUCGAGUCCCGUACGGAACG [A20G C24U C46U], the yeast fitness was 0.733.
